In ChEMBL document CHEMBL1765074, “Synthesis, evaluation and structural studies of antiproliferative tubulin-targeting azetidin-2-ones” (Bioorg Med Chem, 2011):

How the values were obtained:
MCF7 [1] = experiment: Antiproliferative activity against human MCF7 cells by MTT assay; type: functional, cell-based
Procedure, shortened: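 MCF-7 cells grown in Eagle's MEM with 10% FBS, 2 mM L-glutamine, penicillin/streptomycin and 1% non-essential amino acids. Seeded at 2.5×10^4 cells/mL, left 24 h at 37°C, then treated 72 h across 1 nM–100 μM from ethanol stocks (vehicle 1% v/v). MTT at 1 mg/mL final for 2 h in darkness, DMSO solubilisation, absorbance read. IC50 is the mean of at least three experiments in triplicate.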

MDA-MB-231 [2] = experiment: Antiproliferative activity against human MDA-MB-231 cells by MTT assay; type: functional, cell-based
Procedure, shortened: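 MDA-MB-231 cells in DMEM with 10% FBS, 2 mM L-glutamine and penicillin/streptomycin were seeded at 2.5×10^4 cells/mL and held 24 h at 37°C. They then got ethanol-stock compound over 1 nM–100 μM (vehicle 1% v/v ethanol) for 72 h. MTT at 1 mg/mL final was added for 2 h in the dark, then DMSO for 20 min before absorbance. Untreated = 100% viability. IC50 is the mean ± S.E.M. of ≥3 triplicate experiments.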

CCRF-CEM = experiment: Antiproliferative activity against human CCRF-CEM cells; type: functional; conditions: read-out: LC50 (the source's name)
HL-60(TB) = experiment: Antiproliferative activity against human HL-60(TB) cells; type: functional; conditions: read-out: LC50 (the source's name)
K562 = experiment: Antiproliferative activity against human K562 cells; type: functional; conditions: read-out: LC50 (the source's name)
A549 = experiment: Antiproliferative activity against human A549 cells; type: functional; conditions: read-out: LC50 (the source's name)
EKVX = experiment: Antiproliferative activity against human EKVX cells; type: functional; conditions: read-out: LC50 (the source's name)
HOP-62 = experiment: Antiproliferative activity against human HOP62 cells; type: functional; conditions: read-out: LC50 (the source's name)
HOP-92 = experiment: Antiproliferative activity against human HOP92 cells; type: functional; conditions: read-out: LC50 (the source's name)
NCI-H226 = experiment: Antiproliferative activity against human NCI-H226 cells; type: functional; conditions: read-out: LC50 (the source's name)
COLO 205 = experiment: Antiproliferative activity against human COLO205 cells; type: functional; conditions: read-out: LC50 (the source's name)
HCC 2998 = experiment: Antiproliferative activity against human HCC2998 cells; type: functional; conditions: read-out: LC50 (the source's name)
HCT-116 = experiment: Antiproliferative activity against human HCT116 cells; type: functional; conditions: read-out: LC50 (the source's name)
SF-268 = experiment: Antiproliferative activity against human SF268 cells; type: functional; conditions: read-out: LC50 (the source's name)
SF-295 = experiment: Antiproliferative activity against human SF295 cells; type: functional; conditions: read-out: LC50 (the source's name)
SF-539 = experiment: Antiproliferative activity against human SF539 cells; type: functional; conditions: read-out: LC50 (the source's name)
LOX IMVI = experiment: Antiproliferative activity against human LOXIMVI cells; type: functional; conditions: read-out: LC50 (the source's name)
Malme-3M = experiment: Antiproliferative activity against human MALME-3M cells; type: functional; conditions: read-out: LC50 (the source's name)
M14 = experiment: Antiproliferative activity against human M14 cells; type: functional; conditions: read-out: LC50 (the source's name)
SK-MEL-2 = experiment: Antiproliferative activity against human SK-MEL-2 cells; type: functional; conditions: read-out: LC50 (the source's name)
IGROV-1 = experiment: Antiproliferative activity against human IGROV1 cells; type: functional; conditions: read-out: LC50 (the source's name)
OVCAR-4 = experiment: Antiproliferative activity against human OVCAR4 cells; type: functional; conditions: read-out: LC50 (the source's name)
OVCAR-5 = experiment: Antiproliferative activity against human OVCAR5 cells; type: functional; conditions: read-out: LC50 (the source's name)
786-0 = experiment: Antiproliferative activity against human 786-0 cells; type: functional; conditions: read-out: LC50 (the source's name)
A498 = experiment: Antiproliferative activity against human A498 cells; type: functional; conditions: read-out: LC50 (the source's name)
ACHN = experiment: Antiproliferative activity against human ACHN cells; type: functional; conditions: read-out: LC50 (the source's name)
CAKI-1 = experiment: Antiproliferative activity against human Caki1 cells; type: functional; conditions: read-out: LC50 (the source's name)
PC-3 = experiment: Antiproliferative activity against human PC3 cells; type: functional; conditions: read-out: LC50 (the source's name)
MCF7 [3] = experiment: Antiproliferative activity against human MCF7 cells; type: functional; conditions: read-out: LC50 (the source's name)
NCI/ADR-RES = experiment: Antiproliferative activity against human NCI/ADR-RES cells; type: functional; conditions: read-out: LC50 (the source's name)
MDA-MB-231 [4] = experiment: Antiproliferative activity against human MDA-MB-231 cells; type: functional; conditions: read-out: LC50 (the source's name)
MDA-MB-435 = experiment: Antiproliferative activity against human MDA-MB-435 cells; type: functional; conditions: read-out: LC50 (the source's name)
MOLT-4 = experiment: Antiproliferative activity against human MOLT4 cells; type: functional; conditions: read-out: LC50 (the source's name)
RPMI-8226 = experiment: Antiproliferative activity against human RPMI8226 cells; type: functional; conditions: read-out: LC50 (the source's name)
NCI-H23 = experiment: Antiproliferative activity against human NCI-H23 cells; type: functional; conditions: read-out: LC50 (the source's name)
[5] = Antiproliferative activity against human […] cells; type: functional; conditions: read-out: LC50 (the source's name)
NCI-H460 = experiment: Antiproliferative activity against human NCI-H460 cells; type: functional; conditions: read-out: LC50 (the source's name)
NCI-H522 = experiment: Antiproliferative activity against human NCI-H522 cells; type: functional; conditions: read-out: LC50 (the source's name)
HCT-15 = experiment: Antiproliferative activity against human HCT15 cells; type: functional; conditions: read-out: LC50 (the source's name)
KM12 = experiment: Antiproliferative activity against human KM12 cells; type: functional; conditions: read-out: LC50 (the source's name)
SW-620 = experiment: Antiproliferative activity against human SW620 cells; type: functional; conditions: read-out: LC50 (the source's name)
SNB-19 = experiment: Antiproliferative activity against human SNB19 cells; type: functional; conditions: read-out: LC50 (the source's name)
SNB-75 = experiment: Antiproliferative activity against human SNB75 cells; type: functional; conditions: read-out: LC50 (the source's name)
U-251 = experiment: Antiproliferative activity against human U251 cells; type: functional; conditions: read-out: LC50 (the source's name)
SK-MEL-28 = experiment: Antiproliferative activity against human SK-MEL-28 cells; type: functional; conditions: read-out: LC50 (the source's name)
SK-MEL-5 = experiment: Antiproliferative activity against human SK-MEL-5 cells; type: functional; conditions: read-out: LC50 (the source's name)
UACC-257 = experiment: Antiproliferative activity against human UACC257 cells; type: functional; conditions: read-out: LC50 (the source's name)
UACC-62 = experiment: Antiproliferative activity against human UACC62 cells; type: functional; conditions: read-out: LC50 (the source's name)
OVCAR-8 = experiment: Antiproliferative activity against human OVCAR8 cells; type: functional; conditions: read-out: LC50 (the source's name)
SK-OV-3 = experiment: Antiproliferative activity against human SKOV3 cells; type: functional; conditions: read-out: LC50 (the source's name)
RXF 393 = experiment: Antiproliferative activity against human RXF393 cells; type: functional; conditions: read-out: LC50 (the source's name)
SN12C = experiment: Antiproliferative activity against human SN12C cells; type: functional; conditions: read-out: LC50 (the source's name)
TK-10 = experiment: Antiproliferative activity against human TK10 cells; type: functional; conditions: read-out: LC50 (the source's name)
UO-31 = experiment: Antiproliferative activity against human UO31 cells; type: functional; conditions: read-out: LC50 (the source's name)
DU-145 = experiment: Antiproliferative activity against human DU145 cells; type: functional; conditions: read-out: LC50 (the source's name)
BT-549 = experiment: Antiproliferative activity against human BT549 cells; type: functional; conditions: read-out: LC50 (the source's name)
T47D = experiment: Antiproliferative activity against human T47D cells; type: functional; conditions: read-out: LC50 (the source's name)
MDA-MB-468 = experiment: Antiproliferative activity against human MDA-MB-468 cells; type: functional; conditions: read-out: LC50 (the source's name)

COc1ccc([C@H]2N(c3cc(OC)c(OC)c(OC)c3)C(=O)C2(c2ccccc2)c2ccccc2)cc1 (mixture of isomers)
IC50 (MCF7 [1]): 43.2 µM

COc1ccc([C@@H]2C(c3cccs3)C(=O)N2c2cc(OC)c(OC)c(OC)c2)cc1 (mixture of isomers)
IC50 (MCF7 [1]): 0.064 µM | IC50 (MDA-MB-231 [2]): 0.19 µM | CC50 (CCRF-CEM): > 100 µM | CC50 (HL-60(TB)): > 100 µM | CC50 (K562): > 100 µM | CC50 (A549): > 100 µM | CC50 (EKVX): > 100 µM | CC50 (HOP-62): > 100 µM | CC50 (HOP-92): > 100 µM | CC50 (NCI-H226): > 100 µM | CC50 (COLO 205): > 100 µM | CC50 (HCC 2998): > 100 µM | CC50 (HCT-116): > 100 µM | CC50 (SF-268): > 100 µM | CC50 (SF-295): > 100 µM | CC50 (SF-539): > 100 µM | CC50 (LOX IMVI): > 100 µM | CC50 (Malme-3M): > 100 µM | CC50 (M14): > 100 µM | CC50 (SK-MEL-2): > 100 µM | CC50 (IGROV-1): > 100 µM | CC50 (OVCAR-4): > 100 µM | CC50 (OVCAR-5): > 100 µM | CC50 (786-0): > 100 µM | CC50 (A498): > 100 µM | CC50 (ACHN): > 100 µM | CC50 (CAKI-1): > 100 µM | CC50 (PC-3): > 100 µM | CC50 (MCF7 [3]): > 100 µM | CC50 (NCI/ADR-RES): > 100 µM | CC50 (MDA-MB-231 [4]): > 100 µM | CC50 (MDA-MB-435): > 100 µM | CC50 (MOLT-4): > 100 µM | CC50 (RPMI-8226): > 100 µM | CC50 (NCI-H23): > 100 µM | CC50 [5]: > 100 µM | CC50 (NCI-H460): > 100 µM | CC50 (NCI-H522): > 100 µM | CC50 (HCT-15): > 100 µM | CC50 (KM12): > 100 µM | CC50 (SW-620): > 100 µM | CC50 (SNB-19): > 100 µM | CC50 (SNB-75): > 100 µM | CC50 (U-251): > 100 µM | CC50 (SK-MEL-28): > 100 µM | CC50 (SK-MEL-5): > 100 µM | CC50 (UACC-257): > 100 µM | CC50 (UACC-62): > 100 µM | CC50 (OVCAR-8): > 100 µM | CC50 (SK-OV-3): > 100 µM | CC50 (RXF 393): > 100 µM | CC50 (SN12C): > 100 µM | CC50 (TK-10): > 100 µM | CC50 (UO-31): > 100 µM | CC50 (DU-145): > 100 µM | CC50 (BT-549): > 100 µM | CC50 (T47D): > 100 µM | CC50 (MDA-MB-468): > 100 µM

COc1ccc([C@@H]2C(Cc3cccs3)C(=O)N2c2cc(OC)c(OC)c(OC)c2)cc1 (mixture of isomers)
IC50 (MCF7 [1]): 1.64 µM

COc1cc(N2C(=O)[C@H](c3cccs3)[C@H]2c2ccc3ccccc3c2)cc(OC)c1OC (mixture of isomers)
IC50 (MCF7 [1]): 0.12 µM

COc1cc(N2C(=O)[C@H](c3cccs3)[C@H]2c2cccs2)cc(OC)c1OC (mixture of isomers)
IC50 (MCF7 [1]): 0.91 µM

COc1ccc([C@@H]2C(c3cccs3)C(=O)N2c2cc(OC)c(OC)c(OC)c2)cc1[N+](=O)[O-] (mixture of isomers)
IC50 (MCF7 [1]): 0.37 µM

COc1ccc([C@@H]2C(c3cccc4ccccc34)C(=O)N2c2cc(OC)c(OC)c(OC)c2)cc1 (mixture of isomers)
IC50 (MCF7 [1]): 11.3 µM

COc1ccc([C@@H]2C(c3ccc4ccccc4c3)C(=O)N2c2cc(OC)c(OC)c(OC)c2)cc1 (mixture of isomers)
IC50 (MCF7 [1]): 2.5 µM

COc1ccc([C@@H]2C(c3ccoc3)C(=O)N2c2cc(OC)c(OC)c(OC)c2)cc1 (mixture of isomers)
IC50 (MCF7 [1]): 0.15 µM

COc1ccc([C@@H]2C(c3ccsc3)C(=O)N2c2cc(OC)c(OC)c(OC)c2)cc1 (mixture of isomers)
IC50 (MCF7 [1]): 0.06 µM

COc1ccc([C@@H]2C(c3ccc(C)s3)C(=O)N2c2cc(OC)c(OC)c(OC)c2)cc1 (mixture of isomers)
IC50 (MCF7 [1]): 0.25 µM

COc1ccc([C@@H]2C(c3cc4ccccc4s3)C(=O)N2c2cc(OC)c(OC)c(OC)c2)cc1 (mixture of isomers)
IC50 (MCF7 [1]): 0.85 µM

COc1ccc([C@@H]2[C@@H](C(O)c3ccsc3)C(=O)N2c2cc(OC)c(OC)c(OC)c2)cc1 (mixture of isomers)
IC50 (MCF7 [1]): 0.99 µM

COc1cc(N2C(=O)[C@H](c3cccs3)[C@H]2c2cccc3ccccc23)cc(OC)c1OC (racemic)
IC50 (MCF7 [1]): 0.62 µM
